This is one part of a sample in which hits are shown more often than they occur.
Cardio protect – myocardial damage modulation in H9c2 cells; protection from H2O2 cell death, % at 20 µM; H9c2 cardiomyocytes, H2O2 injury protection, ATPLite, 2 h; hit rate 0.63% among 360,000;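 active = compounds giving at least 50% protection of heart cells from peroxide-induced death in the single-dose screen, raw or plate-pattern-corrected value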
iPSC survival up – enhancers of human iPSC single-cell survival. hiPSC single-cell survival, ATPlite luminescence; 100% = ROCK inhibitor wells, 0% = DMSO. survival enhancement, % at 20 µM. hit rate 0.044% among 360,000; in the data active = survival enhancement above about 18%;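 note: cells exposed to compounds for 16 hours before the ATP read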
CHOP inhibitor – CHOP inhibition in unfolded protein response; CHO-K1 CHOP-promoter luciferase, tunicamycin-induced, 15-18 h; inhibition, % at 10 µM; hit rate 3.8% among 220,000; AID 2732;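 active = compounds that reduced the stress-induced luciferase reporter signal by more than about 70% of percent inhibition, limit read from the data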
UPR XBP1 act – adaptive UPR (XBP1) activation; CHO-XBP1 luciferase reporter, IRE1-XBP1 UPR activation, luminescence; percent of tunicamycin response, DMSO as zero; activation, % at 20 µM; hit rate 0.33% among 330,000; AID 463104;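 active = versus positive control, 20 µM dose yields 30% or more activation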
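Assay system: CHO-XBP1 luciferase reporter cells; Schedule: 6 h treatment, 37 °C; Detection: glow luminescence from Steady-Glo reagent; Benchmarks: high control tunicamycin 10 µg/mL final, low control DMSO vehicle only.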
CHOP UPR activ – apoptotic UPR (CHOP) activation. CHO-CHOP luciferase reporter, luminescence; percent of tunicamycin response over DMSO baseline. activation, % at 10 µM. hit rate 0.34% among 330,000;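 active = at 10 µM dose, activation of 40% or more, normalized to positive control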
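Test system: CHO-CHOP cells, stable luciferase reporter of PERK-eIF2a-CHOP signalling | Quantity: 500 CHO-CHOP cells per well | Buffer or medium: F12 plus 10% serum | Compound dosing: 10 µM single point, 0.5% DMSO | Schedule: 6 h compound treatment, 37 °C | Signal: Luciferase luminescence | Control set: Tunicamycin high control, DMSO low control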
Of the large screens only hits and unclear results are named; the others gave an inactive call.

O=C1CN(C(=O)CSc2ccccn2)c2ccccc2N1	none (no result: CHOP inhibitor)
Cc1cccc(CN(CC(=O)N/N=C/c2ccco2)S(=O)(=O)c2ccc(Cl)cc2)c1	none
O=C(Oc1cccc(Nc2ncnc3ccccc23)c1)c1ccccc1Cl	CHOP inhibitor 86.7
COc1ccccc1Nc1nc(N)nc(CN2CCN(c3ccccc3F)CC2)n1	CHOP inhibitor 83
C(C#CCN1CCOCC1)#CCN1CCOCC1	none (no result: CHOP inhibitor, UPR XBP1 act, CHOP UPR activ)
C=CCOc1ccccc1C(=O)/C=C1/C(=O)Nc2ccccc21	CHOP UPR activ 151.6 (no result: CHOP inhibitor)
Cc1ccc(-c2nc3c(c(=O)c4ccccc4n3C)c(=O)n2-c2ccc(F)cc2)cc1	none
Cc1cc2ncn(/N=C/c3ccc([N+](=O)[O-])s3)c2cc1C	none (no result: UPR XBP1 act, CHOP UPR activ)
COC(=O)[C@]1(C)N[C@H](CN(C)C(=O)C2CCCCC2)[C@@H]2C(=O)N(C)C(=O)[C@@H]21	none (no result: CHOP inhibitor)
CCCCCc1nc2sc3c(c2c(=O)n1NC(=O)c1ccc([N+](=O)[O-])cc1)CC(C)(C)OC3	CHOP inhibitor 76.4
COC(=O)c1ccc(CNc2ccc(C(C)=O)cc2)cc1	none (no result: CHOP inhibitor, UPR XBP1 act, CHOP UPR activ)
COc1ccc(/C=C/C(=O)Nc2ccc3nc4n(c(=O)c3c2)CCCC4)cc1	none
CC1CCC(C(C)C)C(OC(=O)C[n+]2cccc(C(N)=O)c2)C1 (stereo not given)	none
O=C(NCc1cccnc1)c1csc([C@H]2C[C@H](O)[C@@H](CO)O2)n1	none (no result: CHOP inhibitor, UPR XBP1 act, CHOP UPR activ)
COc1cccc(C=Nc2cc(C)cc(C)c2)c1O	none
O=C1c2ccccc2C(=O)N1CCCc1nc2ccccc2c(=O)n1CCCn1ccnc1	none
O=C(Cn1ncc(Cl)c(Cl)c1=O)N1CCOCC1	none
N#CCCN(C(=O)COC(=O)CCc1nc2ccccc2c(=O)[nH]1)c1ccccc1F	Cardio protect 58 (no result: CHOP inhibitor)
CC1(C)COC(c2cccn2Cc2ccc(F)cc2Cl)=N1	CHOP inhibitor 85
COc1ccc(C(=O)NCCNc2nc3ccc(C)cc3cc2C#N)cc1	none (no result: CHOP inhibitor)
Cn1c(=O)[nH]c(=O)c2c1nc(N(CCO)Cc1ccccc1)n2CCCc1ccccc1	Cardio protect 52.3
CC(C)(C)NC(=O)CSc1nc2ccc(Nc3nc(N4CCOCC4)nc(N4CCOCC4)n3)cc2s1	Cardio protect 91
OC[C@@H]1CN(Cc2ccncc2)C[C@H](n2cnc3c(NCc4ccncc4)ncnc32)O1	none (no result: CHOP inhibitor, UPR XBP1 act, CHOP UPR activ)
CC(C)(C)C1CCC2(CC1)CC(=O)c1ccccc1O2 (stereo not given)	CHOP inhibitor 74
O=S(=O)(N/N=C\c1cn(-c2ccccc2)nc1-c1ccccc1)c1ccccc1	CHOP inhibitor 95.6
C=C1[C@@H](O)[C@H](Cc2ccccc2)N(Cc2ccccc2Br)S1(=O)=O	none (no result: CHOP inhibitor, UPR XBP1 act, CHOP UPR activ)
O=C(CSc1cccc(C(F)(F)F)c1)Nc1ccc(Cl)cc1Cl	CHOP inhibitor 83.0
N#CCCN(C(=O)COC(=O)CCc1c[nH]c2ccccc12)c1ccc(F)cc1	none (no result: CHOP inhibitor)
Cc1cc(C)c(OCC(=O)Nc2ccccc2N2CCOCC2)c(C)c1	CHOP inhibitor 79
COc1ccc([N+](=O)[O-])c(S(=O)(=O)c2ccccc2)n1	CHOP inhibitor 107
O=C1NC[C@H](CCCCN2CCN(CCc3ccccc3)C(=O)C2=O)N(CCC2CCCCC2)C1=O	none (no result: Cardio protect, CHOP inhibitor, UPR XBP1 act, CHOP UPR activ)
CC(=NN1CC(=O)NC1=O)c1ccc([N+](=O)[O-])o1	none (no result: CHOP inhibitor, UPR XBP1 act, CHOP UPR activ)
Nc1nc2n(n1)C(c1cccc(Br)c1)CC(c1ccc(F)cc1)N2 (stereo not given)	none
O=Cc1cn(-c2ccccc2)nc1-c1cc2ccccc2oc1=O	CHOP inhibitor 88.0
COc1cc(N2C(=O)C=CC2=O)ccc1N1C(=O)C=CC1=O	none (no result: CHOP inhibitor, UPR XBP1 act, CHOP UPR activ)
Cc1cccc(Nc2nc(-c3ccc(O)c(O)c3)cs2)n1	CHOP UPR activ 100.1 (no result: CHOP inhibitor)
Cc1nc(N/N=C/c2ccccn2)sc1C	CHOP inhibitor 86.3 (no result: Cardio protect, iPSC survival up, UPR XBP1 act, CHOP UPR activ)
Cc1cc(F)ccc1C(O)c1ncc(-c2ccccc2Cl)[nH]1 (stereo not given)	none (no result: CHOP inhibitor, UPR XBP1 act, CHOP UPR activ)
O=C1CC2(CCCCC2)Oc2ccccc21	none (no result: CHOP inhibitor)
COc1cccc(-c2nc(N3CCCCC3)c3ccccc3n2)c1O	none (no result: CHOP inhibitor)
CC(CCc1ccccc1)NC(=O)COC(=O)c1ccc(S(C)(=O)=O)c([N+](=O)[O-])c1 (stereo not given)	CHOP inhibitor 101.4
O=C(Nc1cccc(NC(=O)c2ccc([N+](=O)[O-])o2)c1)c1ccco1	Cardio protect 57.1 (no result: CHOP inhibitor)
COc1ccc2sc(-c3ccc(N(C)C)cc3)c(C#Cc3cncn3C)c2c1	none (no result: CHOP inhibitor)
COc1ccc(OC)c(/C=C/C(=O)N2CCCc3ccccc32)c1	none
Cc1ccc(Nc2cc(C)nc(-c3ccccc3O)n2)cc1	none
Cc1ccc(C(C)C)c(OCCNCc2ccccc2)c1	none (no result: CHOP inhibitor)
CCNC(=O)NC(=O)CSc1cccc(C(F)(F)F)c1	none
COc1ccc(-c2cc(-c3nnc(COC(=O)C4CC4)o3)c3ccccc3n2)cc1OC	Cardio protect 80.5
O=C(N/N=C/c1c[nH]c2ccccc12)c1[nH]c2ccc(Br)cc2c1-c1ccccc1	CHOP inhibitor 92.4 (no result: UPR XBP1 act, CHOP UPR activ)
CCOc1ccc2nc(NC(=O)c3cccc(-c4cc5ccccc5oc4=O)c3)sc2c1	CHOP inhibitor 91.7 (no result: UPR XBP1 act, CHOP UPR activ)
CCCNC(=O)c1onc(CS(=O)(=O)c2cc(C)cc(C)c2)c1C(=O)NCCC	none (no result: CHOP inhibitor)
CC1CC(=O)Nc2ccccc2N1C(=O)CN1CCN(c2ccccc2)CC1 (stereo not given)	CHOP inhibitor 80.1
CCOc1ccccc1Nc1nc(-c2sc(NC(=O)c3cccc(Cl)c3)nc2C)cs1	CHOP inhibitor 76
CCc1ccc(/C=C/C(=O)C2C(=O)c3ccccc3C2=O)cc1	CHOP inhibitor 90.2
CC(=O)Nc1ccc(C(=O)N/N=C/c2ccccc2OC(=O)c2ccc(Cl)cc2)cc1	Cardio protect 56.1
COc1cc2nc(-c3ccccc3)nc(N3CCCC3)c2cc1OC	CHOP inhibitor 82.0 (no result: Cardio protect, iPSC survival up, UPR XBP1 act, CHOP UPR activ)
CCNC(=O)/C(C#N)=C/c1c(N(Cc2ccccc2)Cc2ccccc2)nc2ccccn2c1=O	Cardio protect 73.1
O=C(Nc1cccc(C(F)(F)F)c1)Nc1nnc([C@H]2C[C@H](O)[C@@H](CO)O2)s1	none (no result: CHOP inhibitor, UPR XBP1 act, CHOP UPR activ)
O=C(NCCc1ccc(C(F)(F)F)cc1)C1CC(=O)N(Cc2ccccc2)C1 (stereo not given)	none (no result: CHOP inhibitor)
CCSc1nc2c(c(=O)[nH]c(=O)n2C)n1CC(O)COc1ccccc1 (stereo not given)	none
C=C1C(=O)c2sccc2C(c2ccc(OC)c(OC)c2)C1COC(C)=O (stereo not given)	none (no result: CHOP inhibitor, UPR XBP1 act, CHOP UPR activ)

Screening data deposited in PubChem by several laboratories.
